This note sets out measurements from ChEMBL document CHEMBL1155272, “Nucleoside-5'-monophosphates as prodrugs of adenosine A2A receptor agonists activated by ecto-5'-nucleotidase” (J Med Chem, 2009).

Molecules are shown by their SMILES. pEC50, pKi: −log10 of the molar value.

One data set addresses T1, Adenosine receptor A1 (Rattus norvegicus, UniProt P25099).
T1 sequence (P25099 whole entry): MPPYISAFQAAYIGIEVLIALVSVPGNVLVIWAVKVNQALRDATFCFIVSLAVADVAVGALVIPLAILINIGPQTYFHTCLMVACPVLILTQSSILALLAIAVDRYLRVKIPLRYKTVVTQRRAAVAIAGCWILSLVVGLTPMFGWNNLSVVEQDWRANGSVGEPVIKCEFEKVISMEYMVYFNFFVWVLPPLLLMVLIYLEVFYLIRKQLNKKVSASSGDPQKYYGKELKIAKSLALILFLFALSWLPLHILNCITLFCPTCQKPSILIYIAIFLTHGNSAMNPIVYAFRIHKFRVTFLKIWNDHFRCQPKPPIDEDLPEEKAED
Kind of data set: Displacement of [3H]CCPA from adenosine A1 receptor in rat brain cortical membrane after 90 mins. (In general: Displacement assays read how much labelled ligand stays bound in the presence of the test substance.)

Another data set deals with Adenosine receptor A2a (Rattus norvegicus, UniProt P30543). Put plainly: Displacement of [3H]CGS21680 from adenosine A2A receptor in rat brain striatal membrane after 60 mins. It is filed as cell membranes.
Sequence of Adenosine receptor A2a (P30543 whole entry): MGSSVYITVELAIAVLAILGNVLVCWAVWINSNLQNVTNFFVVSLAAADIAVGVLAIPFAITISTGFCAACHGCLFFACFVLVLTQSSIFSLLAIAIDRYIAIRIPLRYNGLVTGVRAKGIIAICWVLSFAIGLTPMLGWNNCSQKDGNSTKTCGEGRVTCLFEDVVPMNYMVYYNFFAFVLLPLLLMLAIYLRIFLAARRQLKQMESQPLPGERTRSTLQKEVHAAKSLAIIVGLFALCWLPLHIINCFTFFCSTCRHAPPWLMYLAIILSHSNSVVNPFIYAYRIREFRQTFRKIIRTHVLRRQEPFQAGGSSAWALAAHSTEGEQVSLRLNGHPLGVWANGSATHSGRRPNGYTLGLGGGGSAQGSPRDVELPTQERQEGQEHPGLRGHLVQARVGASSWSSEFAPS
The target of another data set is T2, Adenosine receptor A3 (Homo sapiens, UniProt P0DMS8).
T2 sequence (P0DMS8 whole entry): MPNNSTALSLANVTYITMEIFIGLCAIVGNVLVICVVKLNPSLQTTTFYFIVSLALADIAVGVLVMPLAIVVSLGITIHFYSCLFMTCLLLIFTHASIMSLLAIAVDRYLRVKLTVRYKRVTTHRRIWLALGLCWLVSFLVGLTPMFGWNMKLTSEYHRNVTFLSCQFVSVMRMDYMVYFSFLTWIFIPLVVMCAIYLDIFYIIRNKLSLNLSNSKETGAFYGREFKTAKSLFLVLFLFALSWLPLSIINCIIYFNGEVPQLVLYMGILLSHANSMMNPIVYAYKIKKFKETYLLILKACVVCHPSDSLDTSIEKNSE
Kind of data set: Displacement of [3H]PSB-11 from human recombinant adenosine A3 receptor expressed in CHO cells after 60 mins. Type of data set: cell-based. Put shortly:
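Membranes from CHO cells expressing human A3 receptor (30–50 μg protein), pretreated 10–15 min with 0.12 IU/mL adenosine deaminase. [3H]PSB-11 1.0 nM, 60 min at rt, 2.5% DMSO final. Six to seven concentrations over 3 log units. At least 2–3 experiments in duplicate.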

Data set [1] in a line: Antiinflammatory activity in C57/Bl6 mouse CD4+ T cells assessed as inhibition of anti-CD3/anti-CD28 antibody-stimulated INFgamma production after 18 hrs by ELISA. It is filed as functional, cell-based. Particulars: C57/Bl6, T-cell. A digest of the protocol: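 Splenic CD4+ T cells from male C57/Bl6 mice (8–12 wk) were isolated by magnetic CD4 beads, resuspended in Panserin 413, and stimulated on plates coated with 0.4 μg/mL anti-CD3 and 2.5 μg/mL anti-CD28 for 18 h, with compound added together with the antibodies. IFN-γ in the supernatant was measured by ELISA, and EC50 was taken from dose-response curves.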
Background: In an ELISA, binding on a coated surface is turned into a signal by an enzyme label.

A short description of data set [2]: Prodrug stability in C57/Bl6 mouse CD4+ T cells expressing ecto-5'-nucleotidase assessed as formation of 2-(cyclohexylmethylthio)adenosine at 10 mM after 18 hrs by LC/MS analysis. The conditions noted are these: t-cell, 10000 µM, in the assay text read “2-(cyclohexylethylthio)adenosine” for “2-(cyclohexylmethylthio)adenosine”. It is filed as ADME, cell-based. A digest of the protocol: (§1)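 Splenic CD4+ T cells (wild-type or ecto-5'-NT knockout C57/Bl6), about 4×10^5 cells in 200 μL, were stimulated with anti-CD3/anti-CD28 for 18 h with prodrug at initial 10, 5 or 2.5 mM. Prodrug and released nucleoside in the supernatant were quantified by LC-MS/MS (C18, water/methanol with 2 mM ammonium acetate, ESI negative MRM). Each is expressed as a percentage of the total.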

A short description of data set [3]: Prodrug stability in C57/Bl6 mouse CD4+ T cells expressing ecto-5'-nucleotidase assessed as formation of 2-(cyclohexylmethylthio)adenosine at 2.5 mM after 18 hrs by LC/MS analysis. Particulars: t-cell, 2500 µM. It is filed as ADME, cell-based. A digest of the protocol: as §1
Data set [4] can be described thus: Prodrug stability in ecto-5'-nucleotidase knockout C57/Bl6 mouse CD4+ T cells assessed as compound remaining at 2.5 mM after 18 hrs by LC/MS analysis. It is filed as ADME, cell-based. Particulars: t-cell, 2500 µM. A digest of the protocol:
as §1

Data set [5] is described as follows: Prodrug stability in C57/Bl6 mouse CD4+ T cells expressing ecto-5'-nucleotidase assessed as compound remaining at 10 mM after 18 hrs by LC/MS analysis. It is filed as ADME, cell-based. The conditions noted are these: t-cell, 10000 µM. Put shortly:
as §1

Data set [6] can be described thus: Prodrug stability in C57/Bl6 mouse CD4+ T cells expressing ecto-5'-nucleotidase assessed as compound remaining at 2.5 mM after 18 hrs by LC/MS analysis. Type of data set: ADME, cell-based. Particulars: t-cell, 2500 µM. Put shortly: as §1
Data set [7] can be described thus: Prodrug stability in ecto-5'-nucleotidase knockout C57/Bl6 mouse CD4+ T cells expressing ecto-5'-nucleotidase assessed as formation of 2-(cyclohexylmethylthio)adenosine at 10 mM after 18 hrs by LC/MS analysis. The conditions noted are these: t-cell, 10000 µM. It is filed as ADME, cell-based. A digest of the protocol:
as §1

Data set [8] in a line: Prodrug stability in ecto-5'-nucleotidase knockout C57/Bl6 mouse CD4+ T cells expressing ecto-5'-nucleotidase assessed as formation of 2-(cyclohexylmethylthio)adenosine at 2.5 mM after 18 hrs by LC/MS analysis. It is filed as ADME, cell-based. Particulars: t-cell, 2500 µM. Put shortly:
as §1

Data set [9] in a line: Prodrug stability in ecto-5'-nucleotidase knockout C57/Bl6 mouse CD4+ T cells assessed as compound remaining at 5 mM after 18 hrs by LC/MS analysis. Particulars: t-cell, 5000 µM. Type of data set: ADME, cell-based. Put shortly:
as §1

A short description of data set [10]: Prodrug stability in ecto-5'-nucleotidase knockout C57/Bl6 mouse CD4+ T cells expressing ecto-5'-nucleotidase assessed as formation of 2-(cyclohexylmethylthio)adenosine at 5 mM after 18 hrs by LC/MS analysis. Particulars: t-cell, 5000 µM. Type of data set: ADME, cell-based. A digest of the protocol: as §1
A short description of data set [11]: Prodrug stability in C57/Bl6 mouse CD4+ T cells expressing ecto-5'-nucleotidase assessed as compound remaining at 5 mM after 18 hrs by LC/MS analysis. It is filed as ADME, cell-based. The conditions noted are these: t-cell, 5000 µM. Put shortly: as §1
Data set [12] can be described thus: Prodrug stability in C57/Bl6 mouse CD4+ T cells expressing ecto-5'-nucleotidase assessed as formation of 2-(cyclohexylethylthio)adenosine at 5 mM after 18 hrs by LC/MS analysis. Particulars: t-cell, 5000 µM.
The nature of data set [13]: Prodrug stability in ecto-5'-nucleotidase knockout C57/Bl6 mouse CD4+ T cells assessed as compound remaining at 10 mM after 18 hrs by LC/MS analysis. Type of data set: ADME, cell-based. The conditions noted are these: t-cell, 10000 µM. A digest of the protocol: as §1

As to `CCCSc1nc(N)c2ncn([C@@H]3O[C@H](CO)[C@@H](O)[C@H]3O)c2n1`, the values for the negative logarithm of the Ki (pKi) on Adenosine receptor A1 and on Adenosine receptor A2a were 5.90 and 5.87, respectively.
Take `C#CCSc1nc(N)c2ncn([C@@H]3O[C@H](CO)[C@@H](O)[C@H]3O)c2n1`: the pKi at Adenosine receptor A3 was 5.16; on Adenosine receptor A1, 6.26; at Adenosine receptor A2a, 5.54.
Consider `Nc1nc(SCc2ccccc2)nc2c1ncn2[C@@H]1O[C@H](CO)[C@@H](O)[C@H]1O`, for which the pKi was 6.92 on Adenosine receptor A3, 6.03 at Adenosine receptor A1 and 6.22 on Adenosine receptor A2a.
On to `Nc1nc(SCCC2OCCO2)nc2c1ncn2[C@@H]1O[C@H](CO)[C@@H](O)[C@H]1O`, for which the pKi on Adenosine receptor A3 is 5.46; at Adenosine receptor A1, 5.94; at Adenosine receptor A2a, 5.94.
`C=CCSc1nc(N)c2ncn([C@@H]3O[C@H](CO)[C@@H](O)[C@H]3O)c2n1`: the negative-log Ki (pKi) is 5.18 on Adenosine receptor A3, 6.27 on Adenosine receptor A1 and 5.82 on Adenosine receptor A2a.
Turning to `Nc1nc(SCCc2ccccc2)nc2c1ncn2[C@@H]1O[C@H](CO)[C@@H](O)[C@H]1O`, the values for the pKi at Adenosine receptor A3 and at Adenosine receptor A2a were 5.74 and 7.73, respectively.
With `Nc1nc(SCCC2COCCO2)nc2c1ncn2[C@@H]1O[C@H](CO)[C@@H](O)[C@H]1O` (stereo partly specified), the pKi at Adenosine receptor A3 is 5.88; at Adenosine receptor A1, 6.34; at Adenosine receptor A2a it was 5.96.
For the compound `Nc1nc(SCC2CCCCC2)nc2c1ncn2[C@@H]1O[C@H](CO)[C@@H](O)[C@H]1O`, the pKi is 5.76 at Adenosine receptor A3 and 6.15 on Adenosine receptor A2a.
On to `Nc1nc(SCCC2CCCCC2)nc2c1ncn2[C@@H]1O[C@H](COP(=O)(O)O)[C@@H](O)[C@H]1O`, for which, in data set [1], the pEC50 is 5.24. In addition, the Activity in [2] was found to be 15%; in [3], 10.8%; in data set [7], 5.3%; in data set [8], 2.7%; in data set [10] it was 4.7%; in data set [12] it was 12.8%. Also, the Stability in [4] was found to be 97.3%; in [5], 85%; in data set [6] it was 89.2%; in [9], 95.3%; in [11], 87.2%; in data set [13], 94.7%.
For `Nc1nc(SC2CCCC2)nc2c1ncn2[C@@H]1O[C@H](CO)[C@@H](O)[C@H]1O`, the negative-log Ki (pKi) at Adenosine receptor A3 is 4.98; at Adenosine receptor A1, 6.00; at Adenosine receptor A2a it was 6.10.
For the compound `Nc1nc(SCCC2CCCCC2)nc2c1ncn2[C@@H]1O[C@H](CO)[C@@H](O)[C@H]1O`, the pEC50 in [1] is 7.30. Further, the negative logarithm of the Ki (pKi) was 5.44 on Adenosine receptor A3 and 6.40 on Adenosine receptor A1.
With `CCCCCCSc1nc(N)c2ncn([C@@H]3O[C@H](CO)[C@@H](O)[C@H]3O)c2n1`, the pKi at Adenosine receptor A3 is 5.63; at Adenosine receptor A1 it was 6.59; at Adenosine receptor A2a, 6.27.
For `Nc1nc(SC2CCCCC2)nc2c1ncn2[C@@H]1O[C@H](CO)[C@@H](O)[C@H]1O`, the pKi at Adenosine receptor A3 was ≤ 5.00; at Adenosine receptor A1, 6.86; on Adenosine receptor A2a, 5.61.

Usually pKi stands for the Ki on a negative log10 scale, so that one unit is a factor of ten. In general, pEC50 refers to the negative decadic logarithm of the EC50, by convention in mol/L.
